Here are results for 7 compounds from publication PMC3016090 (ChemMedChem, 2009).

Where two headings read alike, the source gives them in different places. Marks after values point to notes of the source that are not given here. Bounds are passed on as bounds.

In data set [1] the target is T1, FAAH (Rattus norvegicus, UniProt P97612).
T1 sequence (P97612 1-579): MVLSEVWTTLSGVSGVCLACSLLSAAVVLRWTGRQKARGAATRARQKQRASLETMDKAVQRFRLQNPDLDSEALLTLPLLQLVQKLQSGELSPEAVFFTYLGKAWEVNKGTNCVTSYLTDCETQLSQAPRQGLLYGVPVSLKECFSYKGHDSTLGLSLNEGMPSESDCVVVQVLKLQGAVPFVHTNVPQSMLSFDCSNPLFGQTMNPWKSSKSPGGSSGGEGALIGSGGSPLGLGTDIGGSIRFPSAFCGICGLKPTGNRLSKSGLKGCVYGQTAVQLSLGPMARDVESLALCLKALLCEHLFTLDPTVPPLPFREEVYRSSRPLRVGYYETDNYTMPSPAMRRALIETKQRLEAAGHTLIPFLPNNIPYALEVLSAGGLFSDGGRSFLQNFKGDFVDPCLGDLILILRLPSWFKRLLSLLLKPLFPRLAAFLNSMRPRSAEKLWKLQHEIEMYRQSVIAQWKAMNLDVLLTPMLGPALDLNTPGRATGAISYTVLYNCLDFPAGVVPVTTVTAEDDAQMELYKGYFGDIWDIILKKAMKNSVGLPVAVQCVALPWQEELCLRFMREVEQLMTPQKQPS
Briefly: FAAH activity in vitro, rat brain membranes, [3H]-anandamide hydrolysis. Type of data set: biochemical.

A short description of data set [2]: Stability in phosphate buffered saline at pH 7.4. Type of data set: physicochemical. As to conditions: PBS pH 7.4, 37 °C; for pH 7.4 (%), percent remaining after 24 h incubation: 1 μM compound. The procedure, abridged:
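Test compound at 1 μM final (1% DMSO) in 10 mM PBS, pH 7.4, at 37 °C. Aliquots were taken at intervals and quantified by LC against calibration curves built in spiked PBS. Reported as percent remaining after 24 h.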

Data set [3] can be described thus: Stability in rat plasma. Type of data set: in vitro ADME. Particulars: for Rat Plasma t1/2: 80% rat plasma in PBS pH 7.4, 37 °C; for half-life at 1 μM: rat, pooled rat plasma diluted to 80% (vol/vol) with PBS, pH 7.4. Summed up: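 Heparinized rat blood from cardiac puncture gave plasma (1,900 x g), pooled and diluted to 80% v/v with 100 mM PBS, pH 7.4. Test compound was added from a 100 μM DMSO stock and incubated at 37 °C with shaking. Timed samples were quenched in ice-cold acetonitrile, spun, and analysed by reversed-phase HPLC-UV against plasma calibration curves. Apparent t1/2 came from log-concentration-versus-time regression.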

Data set [4] has as its target T2, FAAH (Mus musculus, UniProt O08914).
T2 sequence (O08914 1-579): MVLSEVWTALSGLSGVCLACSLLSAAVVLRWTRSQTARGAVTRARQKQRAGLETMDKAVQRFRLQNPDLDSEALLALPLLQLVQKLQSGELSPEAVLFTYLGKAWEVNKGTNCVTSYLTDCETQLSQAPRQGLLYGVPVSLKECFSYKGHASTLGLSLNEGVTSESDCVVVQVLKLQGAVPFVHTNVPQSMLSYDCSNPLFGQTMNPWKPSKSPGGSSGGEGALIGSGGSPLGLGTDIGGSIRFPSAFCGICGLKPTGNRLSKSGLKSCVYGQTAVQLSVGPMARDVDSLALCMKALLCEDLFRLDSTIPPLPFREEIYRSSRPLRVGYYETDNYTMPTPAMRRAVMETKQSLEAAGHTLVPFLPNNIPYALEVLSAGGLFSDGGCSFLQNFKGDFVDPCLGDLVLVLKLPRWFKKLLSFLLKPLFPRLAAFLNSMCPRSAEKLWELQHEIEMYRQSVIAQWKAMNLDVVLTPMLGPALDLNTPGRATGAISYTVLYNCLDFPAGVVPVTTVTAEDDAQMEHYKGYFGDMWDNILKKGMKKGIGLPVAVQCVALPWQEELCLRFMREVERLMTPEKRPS
Nature of the data set: Brain FAAH activity measured ex vivo after i.p. administration in mice. Particulars: for ID50 / Percent FAAH activity remaining at 1 mg-kg^−1 / inhibition of brain FAAH activity in vivo: mice; for ID50 / inhibition of brain FAAH activity in vivo: i.p.; for ID50: brain FAAH activity ex vivo; for Percent FAAH activity remaining at 1 mg-kg^−1: 1 mg-kg^−1 i.p., brain FAAH ex vivo, printed in ID50 column; for inhibition of brain FAAH activity in vivo: doses up to 1 mg-kg^−1; for ED50: mouse, ip, read-out: ID50. The procedure, abridged: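 Mice received a single i.p. injection. Brains were frozen in liquid N2, thawed, homogenized in 10 vol ice-cold 50 mM Tris pH 7.5 with 0.32 M sucrose, and spun at 1000 x g for 10 min at 4 °C. Homogenate (50 μg protein) was incubated for 30 min at 37 °C in 50 mM Tris pH 7.5 with 0.05% fatty acid-free BSA and 10 μM anandamide plus [3H]-anandamide. Reactions were stopped with chloroform/methanol (1:1), and aqueous-layer radioactivity was scintillation counted.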

A short description of data set [5]: Brain tissue and serum drug levels in mice by LC/MS. Type of data set: in vivo, mouse. Particulars: 1 mg-kg^−1 i.p.; for AUC in the brain: 2 h time-course, n = 3; for Cmax in brain tissue: single administration, n = 3 per timepoint.
Data set [6] deals with liver carboxylesterases. Type of data set: biochemical. Particulars: rat liver microsomes, 30, 100 and 300 nM. Summed up:
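Commercial rat liver microsomes (2.5 μg) were preincubated with test compound for 30 min at room temperature. p-Nitrophenylacetate was then added (1 mM final). After 20 min, p-nitrophenol formation was read as absorbance at 405 nm.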
In general terms: Liver microsomes are a subcellular fraction often used to study metabolism.

The mark [7] stands for this setting: rat brain membranes, 10 μM anandamide, no pre-incubation.

As for `O=C(NC1CCCCC1)Oc1cccc(-c2ccccc2)c1` [Compound 1a], in data set [1] (setting [7]), inhibition was half-maximal at 25.6 ± 2 nM (IC50). The “pH 7.4 (%), percent remaining after 24 h incubation” value (“pH 7.4 (%), percent remaining” below) in data set [2] came to 41.1 ± 1.1%. Further, the “Rat Plasma t1/2” value in data set [3] was 42.7 ± 3.7 min. The compound further came in with an ID50 in data set [4] of 0.81 mg/kg. In data set [5], the “AUC in the brain” value was determined as 2589 ± 423 arbitrary units and the “Cmax in brain tissue” value came out at 74 ± 3 pmol/g.
With `O=C(NCCCCc1ccccc1)Oc1cccc(-c2ccccc2)c1` [Compound 1b], the IC50 in data set [1] (setting [7]) came out at 9.4 ± 2.8 nM. In addition, the “pH 7.4 (%), percent remaining” value in data set [2] came to 35.9 ± 2.7%. The “Rat Plasma t1/2” value in data set [3] came to 6.6 ± 0.7 min. Further, the “plasma t1/2, fold shorter than URB524” value in data set [3] (rat plasma, versus URB524) is listed as “approximately 6 fold”. In data set [4], this compound displayed an ID50 of 0.96 mg/kg.
For the compound `O=C(NCCCCCCCCc1ccccc1)Oc1cccc(-c2ccccc2)c1` [Compound 1c], in data set [1] (setting [7]), the IC50 was found to be 5.4 ± 0.5 nM. Moreover, the “in vitro FAAH potency relative to parent URB524 (times more potent)” value in data set [1] (ratio of IC50 versus URB524) was “approximately 5 fold”. In data set [2], the “pH 7.4 (%), percent remaining” value is 65.9 ± 3.1%. Further, the “Rat Plasma t1/2” value in data set [3] came to 7.0 ± 0.1 min. For the same compound, in data set [4], the “Percent FAAH activity remaining at 1 mg-kg^−1” value amounted to 105% ^[b] and the “inhibition of brain FAAH activity in vivo” value was “completely inactive in vivo”.
As to `NC(=O)c1cccc(-c2cccc(OC(=O)NC3CCCCC3)c2)c1` [Compound 1d], the “pH 7.4 (%), percent remaining” value in data set [2] worked out at 40.2 ± 0.6%. The compound also yielded a half-life at 1 μM in data set [3] of 33 ± 0.5 min. Further, the ED50 in data set [4] amounted to 0.22 mg/kg. Besides, in data set [5], the “AUC in the brain” value is recorded as 6036 ± 899 arbitrary units and the “Cmax in brain tissue” value came out at 226 ± 29 pmol/g.
`NC(=O)c1cccc(-c2cccc(OC(=O)NCCCCCCCCc3ccccc3)c2)c1` [Compound 1f, 8-Phenyloctylcarbamic acid 3′-carbamoylbiphenyl-3-yl ester] displayed an IC50 in data set [1] of 0.26 ± 0.02 nM. Besides, in data set [2], the “pH 7.4 (%), percent remaining” value is listed as 42.8 ± 1.4%. For the same compound, the half-life at 1 μM in data set [3] is 4 ± 0.1 min. Besides, in data set [4], the “Percent FAAH activity remaining at 1 mg-kg^−1” value amounted to 65%^b and the “inhibition of brain FAAH activity in vivo” value is “little or no”. The “drug levels in serum and brain after administration” value in data set [5] was “little or no increase in drug levels in serum and brain”.
For `Nc1ccc(OC(=O)NC2CCCCC2)cc1-c1ccccc1` [Compound 1h, Cyclohexylcarbamic acid 6-aminobiphenyl-3-yl ester], half-maximal inhibition in data set [1] (IC50) required 27.2 ± 4.8 nM. Moreover, the “pH 7.4 (%), percent remaining” value in data set [2] was 89.0 ± 0.5%. Moreover, in data set [4], the ED50 worked out at 0.18 mg/kg. For the same compound, in data set [6], the “effect on liver carboxylesterase activities compared to URB597” value is reported as “reduced effects on liver carboxylesterase activities”.
`O=C(NC1CCCCC1)Oc1ccc([N+](=O)[O-])c(-c2ccccc2)c1` [Compound 1i, Cyclohexylcarbamic acid 6-nitrobiphenyl-3-yl ester] gave an IC50 in data set [1] greater than 30000 nM. Further, the “pH 7.4, value expressed as t1/2” value in data set [2] is 1.7 ± 0.1 ^[c] min.

The term IC50 denotes the point on the concentration scale where inhibition reaches its midpoint. Read a low IC50 as greater potency in that assay. By half-life is commonly meant how long it takes for the measured level to halve. The low end stands for fast loss, the high end for slow loss.
